# Published values collected from several papers.
# Compare with care: the assays were run in different laboratories.
# Target: Mitogen-activated protein kinase 11 (MAPK11, Homo sapiens, UniProt Q15759)
Structure (SMILES),observed,action,technique,concentration,quantity,result
N#Cc1ccc(NC(=O)Nc2ccccc2)cc1,cell-free assay,,competition with immobilised ligand,25 µM,remaining binding,100%
Cc1cc(O)c(-c2ccc([C@@H](C)CN(C)C)cc2)c2c1[nH]c(=O)c1sccc12,enzyme activity,inhibitor,,0.1 µM,inhibition,5.56%
C#Cc1cc(-c2cc(Nc3nc(N[C@@H](C)c4ccc(F)cn4)ncc3Cl)n[nH]2)ccc1C=O,enzyme activity,inhibitor,,0.2 µM,inhibition,21.9%
CN1CCN(C(=O)c2ccc(NC(=O)Nc3ccc(N(C)c4ccnc(Nc5ccc(CS(C)(=O)=O)cc5)n4)cc3)cc2)CC1,binding,,competition with immobilised ligand,1 µM,remaining binding,100%
CC#CC(=O)N1CCC[C@H]1c1nc(-c2ccc(C(=O)Nc3ccccn3)cc2)c2c(N)nccn12,enzyme activity,inhibitor,,1 µM,inhibition,0%
CCCCC(=O)Nc1ccc(-c2ccc3ncn(CCC)c(=O)c3c2)cn1,binding,,competition with immobilised ligand,0.5 µM,remaining binding,87%
C#Cc1cnc(Nc2ccnc(CO)c2)nc1Nc1ccccc1S(C)(=O)=NC#N (stereo not shown),cell-free assay,,,1 µM,remaining signal,82%
Cc1ccc(NC(=O)c2ccnc(C(F)(F)F)c2)cc1-c1cc(OCCO)nc(N2CCOCC2)c1,binding,,competition with immobilised ligand,1 µM,remaining binding,34%
C=CC(=O)N1CCC[C@@H](n2nc(-c3ccc(Oc4ccccc4)cc3)c3c(N)ncnc32)C1,enzyme activity,inhibitor,,1 µM,inhibition,2%
CC(C)S(=O)(=O)c1ccc2nccc(Nc3ccc4sc(C5CCCC5)nc4c3)c2c1,enzyme activity,inhibitor,,1 µM,activity vs control,108%
